Data set [1] is described as follows: Cytotoxicity against human MT2 cells after 4 days using XTT assay. It is filed as cell-based. The method in brief: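 MT-2 cells (5×10^5/mL) mixed with equal volume of graded compound concentrations, 37 °C for 4 days; XTT (1 mg/mL) containing 0.02 µM PMS added, A450 read after 4 h. CC50 calculated by CalcuSyn; triplicate, mean ± SD.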
The nature of data set [2]: Selectivity index, ratio of CC50 for human MT2 cells to EC50 for HIV1 3B. It counts as toxicity, cell-based. Particulars: read-out: Ratio CC50/EC50; call rule not given here. The method in brief: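 Ratio CC50/EC50, CC50 from XTT cytotoxicity in MT-2 cells over 4 days and EC50 from p24 inhibition in HIV-1 IIIB-infected MT-2 cells at day 4.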
For data set [3], the system named is Human immunodeficiency virus 1. In words: Antiviral activity against HIV1 3B infected in human MT2 cells assessed as inhibition of p24 production after 4 days by ELISA. It counts as functional, organism-based. Particulars: for pEC50: Human immunodeficiency virus 1, 3B, MT2, 96 h, read-out: EC50.
The nature of data set [4]: Inhibition of HIV1 gp41 assessed as gp41-six-helix bundle formation after 30 mins by sandwich ELISA. The arrangement: species or system Human immunodeficiency virus 1. To be noted: for pIC50: read-out: IC50. Put shortly: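 N36 peptide (2 µM) preincubated with graded compound concentrations at 37 °C for 30 min, then C34 (2 µM) added for another 30 min at 37 °C. Mixture captured on plates coated with anti-6-HB rabbit IgG (10 µg/mL); detected with mAb NC-1, biotinylated anti-mouse IgG, SA-HRP, TMB; A450. Percent inhibition calculated; triplicate.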

SMILES strings stand for the structures. pEC50, pIC50: −log10 of the molar value.

`Cc1cc(/C=C2\SC(=S)N(c3ccc(Br)cc3)C2=O)c(C)n1-c1cccc(-c2nnn[nH]2)c1`: in data set [1], the CC50 at 96 h was 46.8 µM. For the same molecule, the selectivity ratio in data set [2] amounted to 21. In addition, the pEC50 in data set [3] was 5.66. Moreover, in data set [4], the pIC50 is 5.34.

In data set [1], `Cc1cc(C=C(C#N)C#N)c(C)n1-c1cccc(-c2nnn[nH]2)c1` registered a CC50 at 96 h above 400 µM. In addition, the EC50 entry in data set [3] (mt2) is listed as “Not Active”. The IC50 entry in data set [4] is given as “Not Active”.

Molecule `COc1cccc(N2C(=O)/C(=C/c3cc(C)n(-c4cccc(-c5nnn[nH]5)c4)c3C)SC2=S)c1` came in with a CC50 at 96 h in data set [1] of 40.6 µM. For the same molecule, the selectivity ratio in data set [2] stood at 6.8. Moreover, the pEC50 in data set [3] is 5.22. Besides, the negative-log IC50 (pIC50) in data set [4] is 5.51.

As for `COc1ccc(N2C(=O)/C(=C/c3cc(C)n(-c4cccc(-c5nnn[nH]5)c4)c3C)SC2=S)cc1`, in data set [1], the midpoint of cytotoxicity, the CC50 at 96 h, lay at 87 µM. For the same molecule, in data set [2], the selectivity ratio was found to be 1.8. For the same molecule, in data set [3], the pEC50 was 4.32. The pIC50 in data set [4] was 5.04.

In data set [1], `Cc1cc(/C=C/[N+](=O)[O-])c(C)n1-c1cccc(-c2nnn[nH]2)c1` displayed a CC50 at 96 h of 78.8 µM. In data set [2], the selectivity ratio is 2.7. In data set [3], the pEC50 was 4.53. In addition, in data set [4], the IC50 entry is on record as “Not Active”.

As to `CCOC(=O)/C(C#N)=C/c1cc(C)n(-c2cccc(-c3nnn[nH]3)c2)c1C`, the CC50 at 96 h in data set [1] stood at 76.8 µM. The selectivity ratio in data set [2] came to 4.3. Besides, the pEC50 in data set [3] is 4.74. Moreover, the IC50 entry in data set [4] is reported as “Not Active”.

For `Cc1cc(/C=C2\SC(=S)N(Cc3ccccc3)C2=O)c(C)n1-c1cccc(-c2nnn[nH]2)c1`, in data set [1], the CC50 at 96 h was determined as 150 µM. For the same molecule, in data set [2], the selectivity ratio came out at 12. Besides, the pEC50 in data set [3] was 4.91. Moreover, the pIC50 in data set [4] was 4.90.

In turn, `Cc1cc(/C=C2\SC(=S)N(c3cccc([N+](=O)[O-])c3)C2=O)c(C)n1-c1cccc(-c2nnn[nH]2)c1` yielded a CC50 at 96 h in data set [1] of 77 µM. For the same molecule, in data set [2], the selectivity ratio amounted to 3.2. For the same molecule, in data set [3], the pEC50 is 4.62. In addition, the pIC50 in data set [4] is 5.49.

Molecule `COc1ccc(N2C(=O)N/C(=C\c3cc(C)n(-c4cccc(-c5nnn[nH]5)c4)c3C)C2=O)cc1` yielded a half-maximal cytotoxic concentration (CC50) at 96 h in data set [1] of 101 µM. Further, in data set [2], the selectivity ratio worked out at 2. Also, the pEC50 in data set [3] was 4.29. For the same molecule, in data set [4], the pIC50 is 4.65.

Take `Cc1cc(/C=C2\SC(=S)N(c3ccccc3)C2=O)c(C)n1-c1cccc(-c2nnn[nH]2)c1`: in data set [1], the CC50 at 96 h was 61 µM. Besides, in data set [2], the selectivity ratio was 19. In addition, the negative-log EC50 (pEC50) in data set [3] was 5.49. Further, in data set [4], the pIC50 is 5.36.

As for `Cc1cc(/C=C2\SC(=S)N(c3cccc(O)c3)C2=O)c(C)n1-c1cccc(-c2nnn[nH]2)c1`, the CC50 at 96 h in data set [1] came to 35.6 µM. In data set [2], the selectivity ratio was determined as 5.7. Moreover, in data set [3], the pEC50 is 5.20. The pIC50 in data set [4] is 5.11.

Consider `Cc1cc(/C=C2\SC(=S)N(c3cccc(C(F)(F)F)c3)C2=O)c(C)n1-c1cccc(-c2nnn[nH]2)c1`, for which half-maximal cytotoxicity in data set [1] (CC50 at 96 h) was put at 15.8 µM. In data set [2], the selectivity ratio is 2.3. Besides, the pEC50 in data set [3] is 5.17. In addition, in data set [4], the IC50 result was “Not Active”.

In data set [1], `Cc1cc(/C=C2\SC(=S)N(CCc3ccccc3)C2=O)c(C)n1-c1cccc(-c2nnn[nH]2)c1` showed a half-maximal cytotoxic concentration (CC50) at 96 h of 45.7 µM. Also, the selectivity ratio in data set [2] came out at 11. For the same molecule, in data set [3], the pEC50 was 5.39. For the same molecule, in data set [4], the pIC50 was 4.55.

`Cc1ccc(C)n1-c1cccc(-c2nnn[nH]2)c1`: in data set [2], the selectivity ratio is 32. For the same molecule, the pIC50 in data set [4] is 4.59.

As for `O=C(O)c1cc(-n2cccc2)ccc1Cl`, the pIC50 in data set [4] is 4.23.

In data set [1], `CCOC(=O)C(=Cc1cc(C)n(-c2cccc(-c3nnn[nH]3)c2)c1C)C(=O)OCC` displayed a CC50 at 96 h of 77.4 µM. Further, in data set [2], the selectivity ratio stood at 4.5. Besides, in data set [3], the pEC50 was 4.76. For the same molecule, in data set [4], the pIC50 is 4.92.

In the case of `Cc1cc(/C=C2\SC(=S)N(c3ccc(C(F)(F)F)cc3)C2=O)c(C)n1-c1cccc(-c2nnn[nH]2)c1`, the CC50 at 96 h in data set [1] was determined as 27.1 µM. Moreover, in data set [2], the selectivity ratio was found to be 2.1. Moreover, the pEC50 in data set [3] is 4.88. Also, the negative logarithm of the IC50 (pIC50) in data set [4] was 5.57.

For `Cc1cc(/C=C2\SC(=S)N(c3ccc(O)cc3)C2=O)c(C)n1-c1cccc(-c2nnn[nH]2)c1`, the CC50 at 96 h in data set [1] was 45.6 µM. In data set [2], the selectivity ratio was found to be 1.8. For the same molecule, the pEC50 in data set [3] was 4.59. Moreover, the pIC50 in data set [4] was 4.69.

With `Cc1cc(/C=C2\NC(=O)N(c3cccc(C(F)(F)F)c3)C2=O)c(C)n1-c1cccc(-c2nnn[nH]2)c1`, the CC50 at 96 h in data set [1] was 76.5 µM. In addition, the selectivity ratio in data set [2] was 1.6. The pEC50 in data set [3] was 4.31. The pIC50 in data set [4] was 4.38.

With `Cc1cc(/C=C2\SC(=S)N(c3cccc(Br)c3)C2=O)c(C)n1-c1cccc(-c2nnn[nH]2)c1`, the CC50 at 96 h in data set [1] was found to be 22.6 µM. Besides, the selectivity ratio in data set [2] was found to be 2.3. Besides, in data set [3], the pEC50 was 5.01. In data set [4], the IC50 entry was “Not Active”.
